# Experimental data: PMC3081996 (Bioorganic & medicinal chemistry letters, 2010)
# Entries after “also recorded” stand apart in the source; their conditions may differ.
# Assays:
# Format in all cases: biochemical
# human TG2 [1] = biological target: T1, human TG2 (Homo sapiens, UniProt P21980); assay: preliminary screening of isatins as TG2 inhibitors
# T1 sequence (P21980 1-687): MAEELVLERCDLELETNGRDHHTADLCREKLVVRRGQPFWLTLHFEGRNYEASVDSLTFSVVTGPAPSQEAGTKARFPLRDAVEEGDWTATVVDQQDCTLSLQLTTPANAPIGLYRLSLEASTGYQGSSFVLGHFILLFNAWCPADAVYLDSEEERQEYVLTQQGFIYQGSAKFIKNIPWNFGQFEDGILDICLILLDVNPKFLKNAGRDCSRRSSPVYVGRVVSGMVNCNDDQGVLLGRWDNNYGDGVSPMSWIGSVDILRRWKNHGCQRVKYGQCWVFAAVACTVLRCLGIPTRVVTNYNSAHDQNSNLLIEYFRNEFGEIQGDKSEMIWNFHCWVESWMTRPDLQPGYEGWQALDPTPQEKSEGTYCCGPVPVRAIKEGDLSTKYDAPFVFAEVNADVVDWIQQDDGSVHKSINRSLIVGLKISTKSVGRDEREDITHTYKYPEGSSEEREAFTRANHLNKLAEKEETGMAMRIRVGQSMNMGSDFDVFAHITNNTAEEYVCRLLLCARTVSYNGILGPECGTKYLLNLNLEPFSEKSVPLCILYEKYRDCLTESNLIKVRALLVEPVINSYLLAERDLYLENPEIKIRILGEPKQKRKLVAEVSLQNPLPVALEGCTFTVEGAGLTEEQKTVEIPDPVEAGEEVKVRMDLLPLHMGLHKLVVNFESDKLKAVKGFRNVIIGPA
# Outline: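 Coupled GDH assay of TG2-catalysed deamidation of the substrate ZQG, with human TG2 at 0.5 µM. Inhibition by isatin-derived test compounds is read as IC50.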
# human TG2 [2] = biological target: T1, human TG2; assay: GDH-coupled deamidation assay with Cbz-Gln-Gly; details: for GDH-coupled assay α (ratio Ki’/Ki): Table 4, [TG2] = 0.5 µM, mixed inhibition model
# human TG2 [3] = biological target: T1, human TG2; assay: direct fluorometric assay; details: for partial inhibition activity (in words): fluorometric assay; for Fluorescent assay α (ratio Ki’/Ki): Table 4, [TG2] = 15 nM, mixed inhibition model; for binding character in mixed inhibition model (in words): compounds that did not exhibit partial inhibition
# Outline: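 Direct fluorometric assay following release of 7-hydroxycoumarin from an ester substrate by human TG2 at 15 nM. Ki and Ki' are fitted to a mixed inhibition model, with α = Ki'/Ki. A larger α means more competitive inhibition, α = 1 means simple non-competitive, and α < 1 means increasingly uncompetitive.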
Compound,TG2 inhibitory activity (in words) (human TG2 [2]; GDH-coupled assay),GDH-coupled assay α (ratio Ki’/Ki) (human TG2 [2]),also measured
"O=C1Nc2c(F)cc(F)cc2C1=O [5,7-difluoroisatin]",–,–,IC50 (human TG2 [1]): 65 to 450 µM
O=C1Nc2ccc(Br)cc2C1=O [5-bromo],–,–,IC50 (human TG2 [1]): 65 to 450 µM
O=C1Nc2ccc(Cl)cc2C1=O [5-chloro],–,–,IC50 (human TG2 [1]): 65 to 450 µM
O=C1Nc2ccc(I)cc2C1=O [5-iodo],–,–,IC50 (human TG2 [1]): 65 to 450 µM
Cc1cc(C)c(CN2C(=O)C(=O)c3ccccc32)cc1CN1C(=O)C(=O)c2ccccc21 [Compound 4],active,–,–
O=C1C(=O)N(CN2C(=O)C(=O)c3ccccc32)c2ccccc21 [Compound 6],active,–,–
"O=C1Nc2ccccc2/C1=C1/Nc2ccccc2C1=O [Compound 7, indirubin]",inactive,–,–
"O=C1Nc2ccccc2/C1=C1\C(=O)Nc2ccccc21 [Compound 8, isoindigotin]",promising inhibitors,–,–
CC(=O)/C=C1/C(=O)Nc2ccccc21 [Compound 9],promising inhibitors,–,–
CC(=O)/C=C1/C(=O)Nc2cccc(Cl)c21 [Compound 10],–,> 100,–
CC(=O)/C=C1/C(=O)Nc2ccc(Cl)cc21 [Compound 11],–,> 100,–
CC(=O)/C=C1/C(=O)Nc2cc(F)ccc21 [Compound 12],–,> 100,–
O=C1Nc2cccc(Cl)c2/C1=C\C(=O)c1cccnc1 [Compound 16],–,> 100,–
COc1ccncc1C(=O)/C=C1/C(=O)Nc2cccc(Cl)c21 [Compound 19],–,–,partial inhibition activity (in words) (human TG2 [3]): partial inhibition activity
O=C1Nc2cccc(Cl)c2/C1=C\C(=O)c1ccccc1 [Compound 20],–,> 100,–
O=C1Nc2cccc(Cl)c2/C1=C\C(=O)c1ccc(Cl)cc1 [Compound 22],–,–,partial inhibition activity (in words) (human TG2 [3]): partial inhibition activity
Nc1ccc(C(=O)/C=C2/C(=O)Nc3cccc(Cl)c32)cc1 [Compound 27],–,–,partial inhibition activity (in words) (human TG2 [3]): partial inhibition activity
CN1C(=O)/C(=C/C(=O)c2cccnc2)c2c(Cl)cccc21 [Compound 28],–,> 100,–
O=C(/C=C1/C(=O)N(Cc2ccccc2)c2cccc(Cl)c21)c1cccnc1 [Compound 33],–,1.8,Fluorescent assay α (ratio Ki’/Ki) (human TG2 [3]): 3.6; binding character in mixed inhibition model (in words) (human TG2 [3]): non-competitive binding character
O=C1Nc2ccccc2/C1=C\C(=O)c1cccnc1 [Compound 40],–,> 100,loss in potency relative to compound 16 (human TG2 [2]; GDH-coupled assay IC50): > 20 fold
O=C1Nc2cccc(Br)c2/C1=C\C(=O)c1cccnc1 [Compound 41],sub-micromolar inhibitor,> 100,Fluorescent assay α (ratio Ki’/Ki) (human TG2 [3]): 2.6; binding character in mixed inhibition model (in words) (human TG2 [3]): non-competitive binding character
O=C1Nc2ccc(Br)cc2/C1=C\C(=O)c1cccnc1 [Compound 43],–,> 100,Fluorescent assay α (ratio Ki’/Ki) (human TG2 [3]): 4.4; binding character in mixed inhibition model (in words) (human TG2 [3]): non-competitive binding character
O=C1Nc2cc(Cl)ccc2/C1=C\C(=O)c1cccnc1 [Compound 46],nearly as potent as compound 16,0.86,"mode of inhibition (Lineweaver-Burk analysis) (human TG2 [2]; GDH-coupled assay): non-competitive, allosteric mode of action; also recorded: non-competitive inhibitory character"
O=C1Nc2cc(Br)ccc2/C1=C\C(=O)c1cccnc1 [Compound 47],nearly as potent as compound 16,–,partial inhibition activity (in words) (human TG2 [3]): partial inhibition activity
O=C1Nc2c(Cl)cccc2/C1=C\C(=O)c1cccnc1 [Compound 48],–,–,partial inhibition activity (in words) (human TG2 [3]): partial inhibition activity
